The M2OR odorant receptor database

Legend:
Conditions in all cases: stereoisomer not certain
[1] = target: T1, OR10A2 (Homo sapiens) (UniProt Q9H208)
T1 sequence (whole entry): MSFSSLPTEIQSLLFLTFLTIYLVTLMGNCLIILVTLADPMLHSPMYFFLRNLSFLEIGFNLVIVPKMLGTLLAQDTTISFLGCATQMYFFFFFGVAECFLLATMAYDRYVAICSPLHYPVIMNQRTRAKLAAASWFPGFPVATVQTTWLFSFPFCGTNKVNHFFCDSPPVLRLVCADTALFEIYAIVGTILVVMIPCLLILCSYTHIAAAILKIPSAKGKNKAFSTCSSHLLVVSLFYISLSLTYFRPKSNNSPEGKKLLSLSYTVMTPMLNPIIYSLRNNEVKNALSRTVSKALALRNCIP
Method in brief: (§1)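 Whether a receptor–molecule pair is responsive (active) rests on the original authors' judgment that its measured signal was statistically different from baseline. Pairs without that judgment are non-responsive (inactive). Sources used varied assay methods, commonly transient luciferase assays in mammalian cell lines.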

[2] = target: T2, OR10A3 (Homo sapiens) (UniProt P58181)
T2 sequence (whole entry): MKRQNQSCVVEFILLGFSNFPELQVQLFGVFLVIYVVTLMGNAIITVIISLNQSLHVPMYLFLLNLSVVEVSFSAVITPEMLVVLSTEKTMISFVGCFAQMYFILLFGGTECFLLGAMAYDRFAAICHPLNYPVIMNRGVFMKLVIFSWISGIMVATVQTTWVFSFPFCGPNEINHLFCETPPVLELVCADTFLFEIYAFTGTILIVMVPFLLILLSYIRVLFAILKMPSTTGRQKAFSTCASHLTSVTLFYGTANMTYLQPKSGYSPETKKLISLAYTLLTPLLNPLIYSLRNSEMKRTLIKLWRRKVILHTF
Method in brief: as §1

[3] = target: T3, OR10A4 (Homo sapiens) (UniProt Q9H209)
T3 sequence (whole entry): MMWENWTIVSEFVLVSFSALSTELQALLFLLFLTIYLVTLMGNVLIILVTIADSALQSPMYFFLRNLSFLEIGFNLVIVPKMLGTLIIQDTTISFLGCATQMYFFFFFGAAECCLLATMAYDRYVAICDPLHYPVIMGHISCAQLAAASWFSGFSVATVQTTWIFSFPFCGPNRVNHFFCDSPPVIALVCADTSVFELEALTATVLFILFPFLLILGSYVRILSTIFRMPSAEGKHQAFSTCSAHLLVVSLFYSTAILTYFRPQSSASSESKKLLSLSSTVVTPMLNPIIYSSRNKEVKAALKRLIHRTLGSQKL
Method in brief: as §1

[4] = target: T4, OR10A5 (Homo sapiens) (UniProt Q9H207)
T4 sequence (whole entry): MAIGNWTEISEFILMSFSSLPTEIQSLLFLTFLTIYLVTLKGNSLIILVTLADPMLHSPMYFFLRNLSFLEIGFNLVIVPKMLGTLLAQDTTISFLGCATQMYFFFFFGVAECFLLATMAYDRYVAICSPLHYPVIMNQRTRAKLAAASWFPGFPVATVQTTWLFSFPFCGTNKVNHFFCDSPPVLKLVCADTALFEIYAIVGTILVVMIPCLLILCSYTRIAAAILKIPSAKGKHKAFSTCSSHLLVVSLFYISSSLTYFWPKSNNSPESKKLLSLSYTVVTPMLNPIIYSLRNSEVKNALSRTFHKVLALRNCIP
Method in brief: as §1

[5] = target: T5, OR10A6 (Homo sapiens) (UniProt Q8NH74)
T5 sequence (whole entry): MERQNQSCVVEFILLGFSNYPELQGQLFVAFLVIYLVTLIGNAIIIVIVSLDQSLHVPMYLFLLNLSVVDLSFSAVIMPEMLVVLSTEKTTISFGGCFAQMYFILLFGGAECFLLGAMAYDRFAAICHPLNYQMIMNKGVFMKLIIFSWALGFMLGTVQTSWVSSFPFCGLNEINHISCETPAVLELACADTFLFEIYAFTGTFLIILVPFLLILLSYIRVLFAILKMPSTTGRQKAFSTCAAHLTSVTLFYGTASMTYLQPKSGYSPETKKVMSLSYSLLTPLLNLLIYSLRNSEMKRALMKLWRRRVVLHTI
Method in brief: as §1

[6] = target: T6, OR10A7 (Homo sapiens) (UniProt Q8NGE5)
T6 sequence (whole entry): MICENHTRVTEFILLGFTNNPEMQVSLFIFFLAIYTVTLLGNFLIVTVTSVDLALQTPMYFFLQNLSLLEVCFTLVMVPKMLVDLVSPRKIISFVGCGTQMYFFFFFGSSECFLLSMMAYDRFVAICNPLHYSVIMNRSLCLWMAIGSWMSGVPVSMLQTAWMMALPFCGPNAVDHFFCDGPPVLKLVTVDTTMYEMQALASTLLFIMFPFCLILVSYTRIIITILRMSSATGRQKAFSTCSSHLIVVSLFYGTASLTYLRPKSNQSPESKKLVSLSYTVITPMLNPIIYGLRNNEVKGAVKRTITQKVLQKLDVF
Method in brief: as §1

[7] = target: T7, OR10AD1 (Homo sapiens) (UniProt Q8NGE0)
T7 sequence (whole entry): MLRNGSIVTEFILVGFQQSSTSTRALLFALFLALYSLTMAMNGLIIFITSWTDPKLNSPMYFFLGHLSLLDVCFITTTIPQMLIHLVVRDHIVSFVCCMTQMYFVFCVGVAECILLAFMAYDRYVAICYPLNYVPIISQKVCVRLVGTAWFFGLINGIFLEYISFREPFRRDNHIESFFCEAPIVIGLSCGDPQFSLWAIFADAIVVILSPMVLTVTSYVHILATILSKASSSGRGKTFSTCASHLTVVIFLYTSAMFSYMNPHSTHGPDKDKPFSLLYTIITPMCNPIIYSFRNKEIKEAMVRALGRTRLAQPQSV
Method in brief: as §1

[8] = target: T8, OR10AG1 (Homo sapiens) (UniProt Q8NH19)
T8 sequence (whole entry): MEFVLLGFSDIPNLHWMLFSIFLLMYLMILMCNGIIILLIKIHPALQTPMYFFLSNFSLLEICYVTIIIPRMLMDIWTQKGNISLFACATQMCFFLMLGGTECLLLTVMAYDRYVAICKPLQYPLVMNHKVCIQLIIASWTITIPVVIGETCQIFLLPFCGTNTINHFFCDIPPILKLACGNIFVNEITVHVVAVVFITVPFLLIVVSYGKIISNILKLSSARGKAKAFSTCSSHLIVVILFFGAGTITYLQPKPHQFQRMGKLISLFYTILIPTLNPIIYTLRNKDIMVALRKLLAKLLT
Method in brief: as §1

[9] = target: T9, OR10C1 (Homo sapiens) (UniProt Q96KK4)
T9 sequence (whole entry): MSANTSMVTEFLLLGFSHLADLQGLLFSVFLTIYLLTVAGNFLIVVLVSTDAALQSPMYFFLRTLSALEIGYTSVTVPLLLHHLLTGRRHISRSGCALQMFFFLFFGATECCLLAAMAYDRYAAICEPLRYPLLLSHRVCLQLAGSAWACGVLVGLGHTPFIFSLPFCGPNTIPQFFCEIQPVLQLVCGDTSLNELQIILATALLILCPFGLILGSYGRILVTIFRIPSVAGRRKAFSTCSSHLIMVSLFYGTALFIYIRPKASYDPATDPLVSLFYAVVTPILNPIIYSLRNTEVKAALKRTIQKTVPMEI
Method in brief: as §1

[10] = target: T10, OR10D3 (Homo sapiens) (UniProt Q8NH80)
T10 sequence (whole entry): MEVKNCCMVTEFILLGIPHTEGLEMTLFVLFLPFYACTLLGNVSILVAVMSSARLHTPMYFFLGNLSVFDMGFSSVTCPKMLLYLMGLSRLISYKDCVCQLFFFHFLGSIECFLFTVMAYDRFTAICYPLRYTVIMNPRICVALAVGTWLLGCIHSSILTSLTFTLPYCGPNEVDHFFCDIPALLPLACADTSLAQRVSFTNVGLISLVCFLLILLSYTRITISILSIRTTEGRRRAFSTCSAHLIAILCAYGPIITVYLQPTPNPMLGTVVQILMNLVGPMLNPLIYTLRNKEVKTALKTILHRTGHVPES
Method in brief: as §1

Measured: odorant receptor agonist call;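 note: active if original authors judged signal statistically different from baseline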

CC(CO)CS (stereo not given)
inactive: [1] | [2] | [3] | [4] | [5] | [6] | [7] | [8] | [9] | [10]
